For data set [1], the target named is Substance-P receptor (Cavia porcellus) (UniProt P30547). As to the kind of experiment: In vivo binding affinity towards Tachykinin receptor 1 after oral administration in presence of agonist ASMSP in guinea pig pulmonary tissue in lung plasma extravation assay. Type of data set: organism-based. The method in brief: (§1)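 Guinea pig lung plasma extravasation model. Antagonist dosed orally; NK1-selective agonist ASMSP challenge 2 h postdose. Single ED50 calculated from dose response in three to six animals per dose over 4–5 dose levels, doses staggered across several days.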
Chain of Substance-P receptor (Cavia porcellus) (P30547 whole entry): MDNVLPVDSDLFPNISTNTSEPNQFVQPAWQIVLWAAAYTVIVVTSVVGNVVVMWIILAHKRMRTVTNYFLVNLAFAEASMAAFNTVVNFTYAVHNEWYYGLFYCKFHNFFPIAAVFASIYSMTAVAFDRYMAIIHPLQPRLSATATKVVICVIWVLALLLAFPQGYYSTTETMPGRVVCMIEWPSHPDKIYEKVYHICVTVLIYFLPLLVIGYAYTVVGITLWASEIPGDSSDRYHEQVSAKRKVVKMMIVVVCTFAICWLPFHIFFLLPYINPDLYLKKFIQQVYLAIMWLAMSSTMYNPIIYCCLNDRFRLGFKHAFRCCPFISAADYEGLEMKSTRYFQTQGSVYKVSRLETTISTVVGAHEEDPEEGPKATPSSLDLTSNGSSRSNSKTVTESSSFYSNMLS

Data set [2] is described as follows: Bioavailability in rat (dose 1-10 uM/kg i.v.). The settings on record: in vivo, iv. It is filed as ADME, organism-based. The method in brief: (§2)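 Compound given to rat (n = 3) or dog (n = 1) by iv bolus at 1–10 μmol/kg, or orally at 10–100 μmol/kg, as a solution in 75% poly(ethylene glycol) 400 in normal saline.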
Data set [3] concerns the target T1, Substance-K receptor (Homo sapiens, UniProt P21452).
T1 sequence (P21452 whole entry): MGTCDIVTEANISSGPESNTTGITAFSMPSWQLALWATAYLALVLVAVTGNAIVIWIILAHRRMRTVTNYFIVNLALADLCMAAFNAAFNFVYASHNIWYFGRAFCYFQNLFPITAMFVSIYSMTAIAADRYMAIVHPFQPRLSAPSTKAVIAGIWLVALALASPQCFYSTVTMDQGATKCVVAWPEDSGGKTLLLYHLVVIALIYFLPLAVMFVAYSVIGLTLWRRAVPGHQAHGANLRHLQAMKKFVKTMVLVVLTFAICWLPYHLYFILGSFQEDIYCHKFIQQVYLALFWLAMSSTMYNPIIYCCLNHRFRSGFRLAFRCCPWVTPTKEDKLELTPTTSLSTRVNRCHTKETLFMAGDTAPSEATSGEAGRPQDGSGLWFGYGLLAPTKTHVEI
Put plainly: Inhibition of binding of [3H]NKA to human Tachykinin receptor 2 (NK2) expressed in mouse erythroleukemia cells. It is filed as cell-based.

Data set [4] has as its target T2, Substance-K receptor (Cavia porcellus) (UniProt Q64077).
T2 sequence (whole entry): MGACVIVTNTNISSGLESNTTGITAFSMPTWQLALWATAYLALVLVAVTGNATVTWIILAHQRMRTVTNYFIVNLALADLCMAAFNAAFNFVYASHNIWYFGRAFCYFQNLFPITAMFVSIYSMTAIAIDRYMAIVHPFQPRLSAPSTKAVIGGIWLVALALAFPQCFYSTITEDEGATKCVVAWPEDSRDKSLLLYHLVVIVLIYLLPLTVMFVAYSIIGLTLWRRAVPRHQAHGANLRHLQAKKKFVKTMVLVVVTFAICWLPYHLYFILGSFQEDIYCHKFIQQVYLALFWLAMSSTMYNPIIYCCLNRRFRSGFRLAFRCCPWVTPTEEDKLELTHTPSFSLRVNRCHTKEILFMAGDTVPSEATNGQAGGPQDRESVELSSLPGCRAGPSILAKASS
Put plainly: In vivo potency as dose ratio (ED50 ratio for Tachykinin receptor 2 (NK2) in presence and absence of antagonist) in guinea pig PMM after oral administration at a dose 30 uM/Kg.

In another data set the target is T3, Neuromedin-K receptor (Homo sapiens, UniProt P29371).
T3 sequence (P29371 whole entry): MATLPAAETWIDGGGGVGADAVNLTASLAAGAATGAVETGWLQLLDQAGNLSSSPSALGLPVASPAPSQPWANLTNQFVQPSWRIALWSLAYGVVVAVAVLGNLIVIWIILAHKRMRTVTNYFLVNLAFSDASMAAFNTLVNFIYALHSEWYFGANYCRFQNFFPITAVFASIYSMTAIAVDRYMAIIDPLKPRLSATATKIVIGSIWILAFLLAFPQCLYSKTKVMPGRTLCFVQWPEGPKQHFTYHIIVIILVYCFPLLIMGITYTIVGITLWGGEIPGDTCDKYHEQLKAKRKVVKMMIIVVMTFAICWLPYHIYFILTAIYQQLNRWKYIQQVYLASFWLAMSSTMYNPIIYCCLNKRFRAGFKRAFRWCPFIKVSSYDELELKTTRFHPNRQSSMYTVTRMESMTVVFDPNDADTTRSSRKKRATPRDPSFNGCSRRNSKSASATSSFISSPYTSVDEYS
Put plainly: Inhibition of binding of [125I]MPNI to human Tachykinin receptor 3 (NK3) expressed in mouse erythroleukemia cells. Type of data set: cell-based.

The target of data set [5] is T2, Substance-K receptor (Cavia porcellus). Put plainly: In vivo potency as dose ratio (ED50 ratio for Tachykinin receptor 2 (NK2) in presence and absence of antagonist) in guinea pig PMM after intravenous administration at a dose 10 uM/Kg.
Data set [6] has as its target Substance-P receptor (Cavia porcellus) (UniProt P30547). Put plainly: In vivo potency as dose ratio (ED50 ratio for Tachykinin receptor 1 in presence and absence of antagonist) in guinea pig PMM after oral administration at a dose 30 uM/Kg.
Data set [7] in a line: Bioavailability in dog (dose 1-10 uM/kg i.v.). Type of data set: ADME, organism-based, Canis lupus familiaris. The conditions noted are these: in vivo, iv. An outline of the steps: as §2
The target of another data set is Substance-P receptor (Homo sapiens, UniProt P25103). Put plainly: Inhibition of binding of [3H]SP to Tachykinin receptor 1 of human tachykinin receptor expressed in mouse erythroleukemia cells. It is filed as cell-based.
Chain of Substance-P receptor (P25103 whole entry): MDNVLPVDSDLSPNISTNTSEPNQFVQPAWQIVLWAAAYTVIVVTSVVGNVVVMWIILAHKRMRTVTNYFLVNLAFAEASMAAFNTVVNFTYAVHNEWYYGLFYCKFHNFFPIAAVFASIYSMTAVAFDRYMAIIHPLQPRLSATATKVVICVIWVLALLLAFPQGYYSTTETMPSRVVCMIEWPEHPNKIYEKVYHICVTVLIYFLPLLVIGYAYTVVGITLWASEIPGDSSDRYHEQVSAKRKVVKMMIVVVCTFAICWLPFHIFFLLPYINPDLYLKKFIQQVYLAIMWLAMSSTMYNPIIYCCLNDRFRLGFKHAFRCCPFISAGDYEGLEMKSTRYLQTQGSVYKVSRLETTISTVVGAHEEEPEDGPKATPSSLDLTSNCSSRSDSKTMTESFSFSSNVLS
The target in data set [8] is Substance-P receptor (Cavia porcellus) (UniProt P30547). Put plainly: Effective dose concentration required for In vivo binding affinity towards Tachykinin receptor 1 after oral administration in presence of agonist ASMSP in guinea pig pulmonary tissue in lung plasma extravation assay. Type of data set: organism-based. An outline of the steps: as §1
Data set [9] addresses T4, Substance-K receptor (Oryctolagus cuniculus) (UniProt P79218).
T4 sequence (whole entry): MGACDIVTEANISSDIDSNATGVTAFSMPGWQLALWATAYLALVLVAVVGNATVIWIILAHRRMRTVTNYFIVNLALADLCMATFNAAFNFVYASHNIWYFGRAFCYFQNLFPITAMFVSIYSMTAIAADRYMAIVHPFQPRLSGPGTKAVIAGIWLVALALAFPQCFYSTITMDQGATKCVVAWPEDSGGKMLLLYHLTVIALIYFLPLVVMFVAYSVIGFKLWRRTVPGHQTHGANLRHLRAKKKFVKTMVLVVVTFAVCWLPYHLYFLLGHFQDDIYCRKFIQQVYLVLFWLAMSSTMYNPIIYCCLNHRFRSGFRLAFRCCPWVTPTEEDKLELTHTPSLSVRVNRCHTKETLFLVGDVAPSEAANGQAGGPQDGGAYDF
As to the kind of experiment: Tested for the binding affinity towards tachykinin receptor 2 (NK2) in rabbit pulmonary artery tissue.

In data set [10] the target is T2, Substance-K receptor (Cavia porcellus). Put plainly: Effective dose concentration required for In vivo binding affinity towards Tachykinin receptor 2 (NK2) receptor after oral administration in presence of agonist BANK in guinea pig pulmonary tissue in pulmonary mechanics assay.
The target is the same in data set [11]. Put plainly: In vivo binding affinity towards Tachykinin receptor 2 (NK2) after oral administration in presence of agonist BANK in guinea pig pulmonary tissue in pulmonary mechanics assay.
The target of data set [12] is T1, Substance-K receptor. Put plainly: Inhibition of binding of [3H]NKA to human Tachykinin receptor 2 (NK2) in mouse erythroleukemia cells.
For data set [13], the target named is Substance-P receptor (Cavia porcellus) (UniProt P30547). Put plainly: In vivo potency as dose ratio (ED50 ratio for Tachykinin receptor 1 in presence and absence of antagonist) in guinea pig PMM after intravenous administration at a dose 10 uM/Kg.
Data set [14] deals with T2, Substance-K receptor (Cavia porcellus). As to the kind of experiment: In vivo binding affinity towards Tachykinin receptor 2 (NK2) receptor after oral administration in presence of agonist BANK in guinea pig pulmonary tissue in pulmonary mechanics assay.
Data set [15] concerns Substance-P receptor (Oryctolagus cuniculus). As to the kind of experiment: Tested for the binding affinity towards tachykinin receptor 1 (NK1) in rabbit pulmonary artery tissue.

As a reminder, the ED50 is the dose that gives a 50% effect, or the effect in half of the subjects. The term bioavailability denotes dose-corrected exposure relative to a reference, in per cent. Read a high bioavailability as good availability. One may read the Ki as a measure of affinity in units of concentration, obtained from inhibition or displacement. A higher Ki goes with weaker binding. In general, pKB refers to the KB on a negative log10 scale, so that one unit is a factor of ten. Read a low pKB as a high KB.

With `COc1c(C#N)cc2ccccc2c1C(=O)N(C)C[C@@H](CCN1CCC(c2ccccc2[S@+](C)[O-])CC1)c1ccc(Cl)c(Cl)c1`, the ED50 in data set [1] was found to be 0.07 µmol/kg. The bioavailability was determined as 12% in data set [2] and 51% in [7]. The Ki at Substance-K receptor [3] is 67 nM; on Neuromedin-K receptor it was 220 nM; at Substance-P receptor, 0.17 nM. For the same molecule, the dose ratio in [4] came to 2; in [5] it was 14; in [6] it was 610.

In the case of `CN(C[C@@H](CCN1CCC(c2ccccc2[S@+](C)[O-])CC1)c1ccc(Cl)c(Cl)c1)C(=O)c1cc(C#N)cc2ccccc12`, the bioavailability was found to be 9% in [2] and 18% in [7]. Further, the ED50 in data set [8] worked out at 0.6 µmol/kg; in data set [10], 13 µmol/kg. Besides, the Ki at Substance-K receptor [3] was 0.64 nM; on Substance-P receptor it was 0.12 nM. In data set [9], this molecule returned a pKB of 8.26.

On to `COc1ccc(C2CCN(CC[C@H](CN(C)C(=O)c3cc(C#N)cc4ccccc34)c3ccc(Cl)c(Cl)c3)CC2)c([S@+](C)[O-])c1`, for which the ED50 came to 3 µmol/kg in data set [11] and 1 µmol/kg in data set [1]. Also, the figures for the Ki at Substance-K receptor [12], on Neuromedin-K receptor and on Substance-P receptor were 0.34 nM, 39 nM and 0.14 nM, respectively. Also, the bioavailability in data set [2] worked out at 7%; in data set [7] it was 18%. Further, in data set [9], the pKB was 8.7.

Consider `CNC(=O)C1(N2CCCCC2=O)CCN(CC[C@H](CN(C)C(=O)c2c(OC)c(C#N)cc3ccccc23)c2ccc(Cl)c(Cl)c2)CC1`, for which the figures for the ED50 in data set [1] and in data set [14] were 0.5 µmol/kg and 9.3 µmol/kg, respectively. Besides, the dose ratio in data set [13] was 384; in [4], 49; in data set [5] it was 155; in [6], 50. Also, the Ki is 35 nM on Substance-K receptor [3], 9.4 nM at Neuromedin-K receptor and 0.27 nM at Substance-P receptor. The pKB in data set [15] amounted to 8.7; in [9], 8.2.

For the origin of these results see ChEMBL document CHEMBL1135768, “Design, synthesis, and SAR of tachykinin antagonists: modulation of balance in NK(1)/NK(2) receptor antagonist activity” (J Med Chem, 2002).
